Source: publication PMC6925334 (ACS chemical biology, 2019)

How the values were obtained:
IRE1β* RNase = IRE1β* RNase (Homo sapiens, UniProt Q76MJ5); experiment: fluorescence-quenched XBP1 mini-substrate RNase assay, IRE1β*; assay type: biochemical
Method in brief: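 Recombinant IRE1β* RNase cleaves a FRET-quenched XBP1 mini-substrate, monitored in real time as a fluorescence increase. Activation is tested at a low, mainly monomeric IRE1β* concentration and inhibition at a higher, dimer-containing concentration. Initial cleavage rates are compared with DMSO. IC50 values are mean ± SEM, n=3. Selectivity is the IRE1α* RNase IC50 divided by the IRE1β* RNase IC50.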

IRE1α* RNase = IRE1α* RNase (Homo sapiens, UniProt O75460); experiment: fluorescence-quenched XBP1 mini-substrate RNase assay, IRE1α*; assay type: biochemical; details: read-out: IRE1α RNase IC50, mean ± SEM, n=3
Sequence of IRE1α* RNase (O75460 465-977 limits assumed): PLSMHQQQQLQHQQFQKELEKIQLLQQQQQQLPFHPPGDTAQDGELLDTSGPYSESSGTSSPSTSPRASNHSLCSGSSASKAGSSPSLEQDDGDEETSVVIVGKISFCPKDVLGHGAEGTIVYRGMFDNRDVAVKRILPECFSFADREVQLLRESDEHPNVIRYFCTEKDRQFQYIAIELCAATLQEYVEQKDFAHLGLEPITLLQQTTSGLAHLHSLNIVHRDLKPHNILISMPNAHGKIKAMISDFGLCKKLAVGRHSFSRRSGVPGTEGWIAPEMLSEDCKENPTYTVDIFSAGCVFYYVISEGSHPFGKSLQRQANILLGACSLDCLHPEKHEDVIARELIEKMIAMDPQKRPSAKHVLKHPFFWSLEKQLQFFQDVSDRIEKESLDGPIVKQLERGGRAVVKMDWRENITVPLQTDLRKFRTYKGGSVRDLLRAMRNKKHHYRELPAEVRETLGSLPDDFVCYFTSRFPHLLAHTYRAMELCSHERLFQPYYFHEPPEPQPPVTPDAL
Method in brief: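 IRE1α* RNase activity was followed in vitro as the real-time rise in fluorescence on cleavage of a FRET-quenched XBP1 mini-substrate. IC50 was taken from inhibition curves, mean ± SEM, n=3. Selectivity is the IRE1α RNase IC50 divided by the IRE1β RNase IC50, for each inhibitor.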

Sequence of IRE1β* RNase (Q76MJ5 452-926 limits assumed): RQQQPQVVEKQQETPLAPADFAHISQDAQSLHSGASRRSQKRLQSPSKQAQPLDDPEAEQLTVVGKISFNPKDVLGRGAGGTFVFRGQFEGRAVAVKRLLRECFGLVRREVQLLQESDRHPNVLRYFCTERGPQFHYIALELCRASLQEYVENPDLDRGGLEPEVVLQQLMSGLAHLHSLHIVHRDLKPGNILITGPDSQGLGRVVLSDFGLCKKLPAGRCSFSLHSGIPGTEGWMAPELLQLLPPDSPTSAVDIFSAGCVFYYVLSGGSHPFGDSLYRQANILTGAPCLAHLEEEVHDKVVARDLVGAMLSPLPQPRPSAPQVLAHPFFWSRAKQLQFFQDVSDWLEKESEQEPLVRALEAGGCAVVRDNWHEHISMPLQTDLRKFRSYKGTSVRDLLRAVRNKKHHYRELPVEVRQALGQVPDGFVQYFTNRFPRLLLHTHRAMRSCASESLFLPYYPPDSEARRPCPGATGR

rate of XBP1 mini-substrate cleavage relative to the apo form (IRE1β* RNase; Low [IRE1β*] (mainly monomeric), RNase activation) [fold] | IRE1β RNase Selectivity (Fold) (IRE1β* RNase; IRE1α* RNase IC50 divided by IRE1β* RNase IC50) | IC50 (IRE1β* RNase; read-out: IRE1β RNase IC50, mean ± SEM, n=3, XBP1 mini-substrate) [nM] | IC50 (IRE1α* RNase) [nM] | SMILES | effect on ability to cleave the XBP1 mini-substrate (IRE1β* RNase; High [IRE1β*] (RNase active dimer))
12 | – | – | – | O=C(Nc1c[nH]nc1-c1nc2ccc(CN3CCOCC3)cc2[nH]1)NC1CC1 [AT9283] | –
– | 0.09 | 55 ± 5 | 5 ± 2.3 | Cc1ccc2c(NS(=O)(=O)c3ccccc3Cl)cccc2c1Oc1ncccc1-c1ccnc(N[C@H]2CCCNC2)n1 [compound 1] | almost complete loss in its ability to cleave the XBP1 mini-substrate
